In BindingDB's records for doi:10.1016/j.ejmech.2011.10.026 (National Cheng Kung University, 2012):
pIC50: −log10 of the molar value.

Target: T1, Nitric oxide synthase, inducible (Mus musculus, UniProt P29477)
T1 sequence (P29477 whole entry): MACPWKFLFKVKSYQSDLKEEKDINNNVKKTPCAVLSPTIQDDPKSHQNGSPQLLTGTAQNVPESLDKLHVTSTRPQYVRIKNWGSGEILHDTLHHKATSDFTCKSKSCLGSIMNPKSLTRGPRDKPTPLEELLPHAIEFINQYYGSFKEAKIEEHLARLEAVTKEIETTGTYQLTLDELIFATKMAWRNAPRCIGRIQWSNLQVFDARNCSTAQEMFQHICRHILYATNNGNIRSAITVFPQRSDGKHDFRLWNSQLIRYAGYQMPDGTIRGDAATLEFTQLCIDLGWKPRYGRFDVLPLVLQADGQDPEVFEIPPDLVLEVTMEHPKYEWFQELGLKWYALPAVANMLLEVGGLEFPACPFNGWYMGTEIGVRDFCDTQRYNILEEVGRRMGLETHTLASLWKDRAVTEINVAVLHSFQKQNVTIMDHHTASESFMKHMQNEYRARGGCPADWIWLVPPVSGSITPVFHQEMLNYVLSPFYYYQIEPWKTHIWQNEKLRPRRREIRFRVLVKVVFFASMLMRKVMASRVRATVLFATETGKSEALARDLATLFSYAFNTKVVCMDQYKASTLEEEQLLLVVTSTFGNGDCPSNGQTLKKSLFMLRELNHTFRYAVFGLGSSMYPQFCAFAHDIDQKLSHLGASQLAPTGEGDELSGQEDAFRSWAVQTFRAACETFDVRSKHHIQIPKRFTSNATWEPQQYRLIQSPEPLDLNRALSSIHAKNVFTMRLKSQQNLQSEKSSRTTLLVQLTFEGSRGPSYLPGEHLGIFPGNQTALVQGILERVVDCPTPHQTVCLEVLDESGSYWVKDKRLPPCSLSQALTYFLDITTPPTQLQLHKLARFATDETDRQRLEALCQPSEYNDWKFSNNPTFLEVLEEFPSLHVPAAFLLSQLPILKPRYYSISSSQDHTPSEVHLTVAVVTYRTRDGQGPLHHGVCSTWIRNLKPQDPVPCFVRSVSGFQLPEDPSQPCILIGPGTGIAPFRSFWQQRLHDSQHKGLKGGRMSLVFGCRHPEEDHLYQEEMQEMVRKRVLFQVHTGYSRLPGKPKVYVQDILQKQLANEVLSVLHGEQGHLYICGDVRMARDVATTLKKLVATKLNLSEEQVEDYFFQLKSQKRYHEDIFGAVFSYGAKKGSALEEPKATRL
Assay: Inhibition of iNOS-mediated nitric oxide production in LPS-stimulated mouse BV2 cells measured after 24 hrs of post-stimulation by Griess reaction method
Procedure, shortened: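 Murine BV2 microglia in DMEM with 5% FBS were given compound at 1–50 µM and stimulated with LPS 0.5 µg/mL. Nitrite accumulated in the medium was measured by Griess reagent 24 h after stimulation. IC50 given as mean ± SEM of three experiments on different days using cells from different passages.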

pIC50 | Structure (SMILES)
5.26 | O=C(/C=C/c1ccccc1)c1cc(C(=O)/C=C/c2ccccc2)c(O)cc1O
4.59 | COc1ccc(/C=C/C(=O)c2cc(C(=O)/C=C/c3ccc(OC)cc3)c(O)cc2O)cc1
5.09 | COc1cccc(/C=C/C(=O)c2cc(C(=O)/C=C/c3cccc(OC)c3)c(O)cc2O)c1
5.74 | COc1cccc(/C=C/C(=O)c2cc(C(=O)/C=C/c3cccc(OC)c3OC)c(O)cc2O)c1OC
6.02 | COc1ccc(/C=C/C(=O)c2cc(C(=O)/C=C/c3ccc(OC)c(OC)c3)c(O)cc2O)cc1OC
5.15 | COc1ccc(/C=C/C(=O)c2cc(C(=O)/C=C/c3ccc(OC)c(OC)c3OC)c(O)cc2O)c(OC)c1OC
4.63 | COc1ccc(OC)c(/C=C/C(=O)c2cc(C(=O)/C=C/c3cc(OC)ccc3OC)c(O)cc2O)c1
5.40 | O=C(/C=C/c1ccco1)c1cc(C(=O)/C=C/c2ccco2)c(O)cc1O
4.44 | Cc1ccc(/C=C/C(=O)c2cc(C(=O)/C=C/c3ccc(C)o3)c(O)cc2O)o1
4.36 | Cc1ccsc1/C=C/C(=O)c1cc(C(=O)/C=C/c2sccc2C)c(O)cc1O
5.06 | O=C(/C=C/c1ccccn1)c1cc(C(=O)/C=C/c2ccccn2)c(O)cc1O
4.75 | CC(=O)c1cc(C(=O)C=Cc2ccc3c(c2)OCO3)c(O)cc1O
